# Measured values published in article PMC6904512 (Molecular microbiology, 2019).
# Legend:
# EcIMPDH/D243G = EcIMPDH/D243G (Escherichia coli, UniProt P0ADG7, D243G); assay: biochemical; format: biochemical
# AbIMPDH = AbIMPDH (Acinetobacter baumannii, UniProt D0CF46); assay: biochemical; format: biochemical
# EcIMPDH/WT = EcIMPDH/WT (Escherichia coli, UniProt P0ADG7); assay: biochemical; format: biochemical
# [1] = test system: E. coli strains containing WT and mutant IMPDH; assay: Growth of engineered E. coli strains with WT or mutant IMPDH; format: cell-based, Escherichia coli
# Outline: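 E. coli strains carrying WT or mutant IMPDH (guaB) were precultured overnight to saturation in M9 + 1 mM IPTG + 2 g/L glucose. They were diluted 100-fold into M9 salts with 300 mg/L thiamine, 1 mM IPTG and the carbon source; for coumarate, 1 g/L with or without 5 mg/L guanosine (~18 μM). Triplicate cultures were read at OD600 in a plate reader, growth rates were curve-fitted, and standard deviation was taken over three biological replicates.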
# Sequence of EcIMPDH/D243G (P0ADG7 whole entry D243G): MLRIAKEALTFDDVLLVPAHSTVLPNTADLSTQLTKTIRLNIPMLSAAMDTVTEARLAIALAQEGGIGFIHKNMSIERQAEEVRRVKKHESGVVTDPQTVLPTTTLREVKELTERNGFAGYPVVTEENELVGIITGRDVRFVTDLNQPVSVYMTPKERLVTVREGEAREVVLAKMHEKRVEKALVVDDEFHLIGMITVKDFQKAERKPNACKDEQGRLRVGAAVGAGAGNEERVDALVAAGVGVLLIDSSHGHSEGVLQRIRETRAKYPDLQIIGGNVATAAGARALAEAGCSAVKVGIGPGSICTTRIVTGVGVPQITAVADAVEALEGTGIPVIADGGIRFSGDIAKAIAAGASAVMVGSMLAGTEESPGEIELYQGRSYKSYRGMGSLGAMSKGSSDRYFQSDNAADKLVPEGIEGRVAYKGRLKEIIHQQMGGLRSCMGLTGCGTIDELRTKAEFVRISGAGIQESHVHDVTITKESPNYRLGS
# Sequence of EcIMPDH/WT (P0ADG7 whole entry): as the sequence (P0ADG7 whole entry D243G) above, with G243D counted along it
compound,measurement,setting,value
O=Cc1ccc(O)cc1 [4-hydroxybenzaldehyde],Inhibition mechanism with respect to IMP,EcIMPDH/D243G; D243G EcIMPDH,uncompetitive inhibitor
same,Inhibition mechanism with respect to NAD+,EcIMPDH/D243G; D243G EcIMPDH,noncompetitive (mixed) inhibitor
same,Ki,"EcIMPDH/D243G; Ki,app(4HB), EcIMPDH/D243G, 20 nM enzyme, 12 μM IMP, 500 μM NAD+, pH 7.0",1250 ± 50 µM
same,Ki,AbIMPDH,720 ± 30 µM
same,Ki,"EcIMPDH/WT; Ki,app(4HB), EcIMPDH/WT, 20 nM enzyme, 12 μM IMP, 500 μM NAD+, pH 7.0",320 ± 30 µM
same,Inhibition mechanism with respect to IMP,EcIMPDH/WT; wild type EcIMPDH,uncompetitive inhibitor
same,Inhibition mechanism with respect to NAD+,EcIMPDH/WT; wild type EcIMPDH,noncompetitive (mixed) inhibitor
NC(=O)c1ccc[n+]([C@@H]2O[C@H](COP(=O)([O-])OP(=O)(O)OC[C@H]3O[C@@H](n4cnc5c(N)ncnc54)[C@H](O)[C@@H]3O)[C@@H](O)[C@H]2O)c1 [NAD],Kii(NAD),"EcIMPDH/D243G; EcIMPDH/D243G, substrate inhibition by NAD, fixed 1.2 mM IMP",3500 ± 690 µM
same,Km,"EcIMPDH/D243G; read-out: Km(NAD), EcIMPDH/D243G, fixed 1.2 mM IMP, 50 nM enzyme",210 ± 40 µM
same,Kii(NAD),"AbIMPDH; AbIMPDH, substrate inhibition by NAD, fixed 1.2 mM IMP",10600 ± 1100 µM
same,Km,"AbIMPDH; read-out: Km(NAD), AbIMPDH, fixed 1.2 mM IMP, 50 nM enzyme",208 ± 17 µM
same,Kii(NAD),"EcIMPDH/WT; EcIMPDH/WT, substrate inhibition by NAD, fixed 1.2 mM IMP",4300 ± 530 µM
same,Km,"EcIMPDH/WT; read-out: Km(NAD), EcIMPDH/WT, fixed 1.2 mM IMP, 50 nM enzyme",210 ± 20 µM
Nc1nc2c(ncn2[C@@H]2O[C@H](CO)[C@@H](O)[C@H]2O)c(=O)[nH]1 [guanosine],Effect of added guanosine on inhibition by 4-hydroxybenzaldehyde,"[1]; strain JME129 (wild-type guaB), growth with glucose (Figure S6)",relieved inhibition
same,Effect of added guanosine on growth with coumarate,"[1]; strain with wild-type IMPDH, 1 g/L coumarate, 5 mg/L guanosine",increased growth with coumarate
